Screening results from PubChem BioAssay.
Sampled rows, rich in hits. Any-hit rate of the full collection: about 2.3%.
CHT block: inhibitors of human choline transporter CHT; High affinity choline transporter 1 (Homo sapiens), Q9GZV3; CHT-expressing cells, membrane potential dye, choline response; active compounds read low; B-score at 10 µM; 0.86% of 310,000 active; AID 488975, 2010;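 active = B-score over 3 SD under the library average, and starting fluorescence ratio not unusually high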;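 also: choline stimulus applied at its EC90 after an EC20 pre-addition; B-score computed on integrated fluorescence ratio after choline addition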
NR2E3 ag-1: NR2E3 agonists in two-hybrid cells, primary screen, cell-based, luminescence, CHO-S, Gal4-NCOR/VP16-NR2E3 | Photoreceptor-specific nuclear receptor (Homo sapiens), Q9Y5X4 | luciferase | inhibition of corepressor binding, % at 3.98 µM | 0.35% of 360,000 active | AID 602229, 2012;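 active = inhibition above the mean of all tested compounds plus 3 SD, cut at about 70% in these data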;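 also: higher means lower luciferase signal from less NR2E3 corepressor binding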
Target sequence (Q9Y5X4 whole entry, looked up, the tested form may be a part): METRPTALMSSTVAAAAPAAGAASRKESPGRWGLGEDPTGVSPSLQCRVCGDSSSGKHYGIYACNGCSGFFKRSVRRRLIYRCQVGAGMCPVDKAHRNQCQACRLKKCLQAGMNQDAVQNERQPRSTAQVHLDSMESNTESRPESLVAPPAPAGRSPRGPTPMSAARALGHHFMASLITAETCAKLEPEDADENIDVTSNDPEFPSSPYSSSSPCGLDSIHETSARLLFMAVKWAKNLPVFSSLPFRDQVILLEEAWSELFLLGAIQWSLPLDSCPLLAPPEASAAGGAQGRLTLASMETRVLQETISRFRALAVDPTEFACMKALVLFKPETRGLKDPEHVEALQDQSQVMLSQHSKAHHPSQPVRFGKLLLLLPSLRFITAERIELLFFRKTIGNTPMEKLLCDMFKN
COUP-TFII inh: NR2F2 transcriptional activity inhibitors, primary screen, cell-based, luciferase reporter, HEK293T, luminescence; COUP transcription factor 2 (Homo sapiens), P24468; HEK293T NGFI-A luciferase reporter; inhibition, % at 8.6 µM; 0.7% of 370,000 active; AID 686940, 2013;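 active = inhibition above a per-plate cutoff, mean inhibition of test wells between control levels plus 3 SD, cut at about 38% in these data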;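 also: cells cotransfected with COUP-TFII expression vector driving the NGFI-A reporter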
NR2E3 ag-2: inhibitors of NR2E3-RetCOR corepressor binding, primary screen, NR2E3 agonist project, biochemical, TR-FRET, GST-NR2E3, biotin-RetCOR. Photoreceptor-specific nuclear receptor (Homo sapiens), Q9Y5X4. 1536-well. inhibition of corepressor binding, % at 4.78 µM. 0.12% of 320,000 active;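 active = percent inhibition above the cutoff of mean plus 3 SD of all tested compounds, set per screening campaign, cut at about 20% in these data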
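system = GST-tagged NR2E3 plus biotinylated RetCOR corepressor | input = 1.35 nM GST-NR2E3 | also added = 7 nM biotin-RetCOR | schedule = 5 h incubation at 4 °C | measured by = TR-FRET with europium anti-GST and streptavidin-D2, 340 nm excitation | read-out = percent loss of FRET ratio relative to control wells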
CHT PAM: CHT positive allosteric modulators, primary screen, cell-based, membrane potential dye, choline EC20 | High affinity choline transporter 1 (Homo sapiens), Q9GZV3 | CHT-expressing cells; active compounds read high; LV-AA mutant CHT in HEK293 cells | B-score at 10 µM | 0.49% of 310,000 active | AID 488977, 2010;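 active = initial fluorescence not abnormally high and integrated response B-score, plate-corrected, over 3 SD above library mean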
GalR3 antagonist: GalR3 antagonists in HEK293 cells, primary screen, cell-based, fluorescence readout. Galanin receptor type 3 (Homo sapiens), O60755. HEK293 GalR3-CNG cAMP membrane potential fluorescence; galR3 body fused to GalR1 C-terminus. inhibition, % at 3 µM. 0.44% of 360,000 active;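 active = inhibition above the screen-wide average plus 3 SD, cut at about 13% in these data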;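 also: forskolin and galanin both at EC90 stimulate the cells; cAMP rise reported by CNG channel membrane potential dye signal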
NR2E3 ag confirm: NR2E3 agonist confirmation in cells, cell-based, luminescence, CHO-S two-hybrid | shares compounds with NR2E3 ag-1 | CHO-S mammalian two-hybrid NR2E3-NCOR, luciferase luminescence | inhibition, % at 3.98 µM | 51% of 2,300 active | AID 624378, 2012;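 active = average inhibition above a cutoff equal to the mean inhibition of all tested compounds plus one SD, cut at about 70% in these data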
VP16 counter: GAL4-VP16 reporter modulators, confirmation, counter-screen for NR2E3 agonist project, cell-based, luminescence, CHO-S, high throughput | shares compounds with NR2E3 ag-1 | CHO-S GAL4-VP16 luciferase reporter | inhibition, % at 3.98 µM | 29% of 2,300 active;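 active = mean inhibition above a cutoff equal to the average over all tested compounds plus one standard deviation, cut at about 70% in these data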;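 also: luciferase from a UAS reporter driven by GAL4-VP16 transactivation; higher means less reporter light so more repression of VP16 activity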
GalR3 conf: GalR3 antagonist hit confirmation, cell-based, fluorescence, triplicate | shares compounds with GalR3 antagonist | HEK293 GalR3 CNG cAMP biosensor, membrane potential fluorescence; galR3 fused to GalR1 carboxy tail; challenged with forskolin and galanin at EC90 | inhibition, % at 3 µM | 59% of 1,600 active;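 active = inhibition above the primary screen's cutoff, the mean inhibition of all screened compounds plus 3 SD, cut at about 13% in these data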
CNG parental: nonspecific cAMP agonists in parental HEK-CNG cells, counter-screen for GalR3 antagonist project, cell-based, fluorescence, high throughput | activation, % at 3 µM | 10% of 1,600 active | AID 652268, 2013 | shares compounds with GalR3 antagonist | HEK293-CNG parental cells, cAMP membrane potential fluorescence; normalised: DMSO wells 0%, forskolin wells 100%; in the data active = activation above about 1.3%
VP16 Luc counter: Gal4-VP16 luciferase reporter inhibitors, counter-screen for COUP-TFII antagonist project, cell-based, luminescence, HEK293 | shares compounds with COUP-TFII inh | inhibition, % at 8.5 µM | 25% of 2,500 active | AID 687007, 2013; in the data active = inhibition above about 13%
COUP-TFII conf: NR2F2 transcriptional activity inhibitors, confirmation, cell-based, luciferase reporter, HEK293, triplicate. shares compounds with COUP-TFII inh. 45% of 2,500 active. inhibition, % at 8.5 µM. HEK293 NGFI-A luciferase reporter, luminescence;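 active = mean inhibition over three repeats above a set limit taken from the earlier primary screen, cut at about 38% in these data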
Numbers stand for hits; – = inactive; · = no result shown.

SMILES	CHT block	NR2E3 ag-1	COUP-TFII inh	NR2E3 ag-2	CHT PAM	GalR3 antagonist	NR2E3 ag confirm	VP16 counter	VP16 Luc counter	COUP-TFII conf	others
COC(=O)c1cc(-c2cccc(C(C)C)c2)c(=O)n2c1CCC2	·	·	–	·	·	·	·	·	·	·
CC(=O)N1CCc2cc(S(=O)(=O)Nc3cccc(C(F)(F)F)c3)ccc21	–	–	–	–	–	–	–	–	·	·
CCc1ccc2c(c1)C1(NN=C(c3cccc4ccccc34)S1)C(=O)N2 (stereo not given)	–	80	–	–	–	23	–	–	·	·	GalR3 conf=–;CNG parental=–
O=C(Nc1sc2c(c1-c1nc3ccccc3s1)CCNC2)C(F)(F)F	·	·	–	·	·	·	·	·	·	·
CC1CC(C)C(=NNC(N)=O)C(C(O)CC2CCC(=O)NC2=O)C1 (stereo not given)	·	102	82	·	·	–	85	–	–	–
COc1ccc(NS(=O)(=O)c2cccc(C(=O)OCC(=O)N3CCN(c4ccc(OC)cc4)CC3)c2)cc1	–	–	39	–	–	–	–	–	–	–
CC(NS(=O)(=O)OCC(Cl)(Cl)Cl)c1ccc(C(C)(C)C)cc1 (stereo not given)	–	–	–	–	–	–	–	–	·	·
CC(=O)c1c(C)[nH]c(C(=O)C(C)Sc2nnc(NC3CC3)s2)c1C (stereo not given)	·	–	37	–	·	–	–	–	–	–
CCC(=O)N/C(=N/c1nc(C)cc(C)n1)Nc1ccccc1	–	–	–	–	–	–	·	·	·	·
Cc1cc(C(=O)COc2ccccc2C(N)=O)c(C)n1CC1CCCO1 (stereo not given)	–	–	57	–	–	–	90	–	–	39
COc1ccc(-n2c(=O)c(CCC(=O)N(C)Cc3ccccc3C)nc3ccccc32)cc1	–	–	–	–	–	–	·	·	·	·
CCOc1ccc(N(CC(=O)NC2CCCCC2)C(=O)CSc2nnc(COc3ccccc3)o2)cc1	–	–	–	–	–	–	·	·	·	·
COc1ccc(NC(=O)c2cccc(S(=O)(=O)N3CCN(C)CC3)c2)c(OC)c1	–	–	–	–	–	–	·	·	·	·
COc1cc2c(cc1OC)-c1cc(Nc3ccc4c(c3)OCCO4)nc(=O)n1CC2	–	–	–	–	–	59	–	–	·	·	GalR3 conf=57;CNG parental=–
CC(=O)N1CCc2cc(S(=O)(=O)N3CCc4ccccc43)ccc21	–	74	–	–	–	–	–	–	·	·
Cc1nn(-c2nc3ccccc3[nH]2)c(=O)c2ccccc12	–	–	97	–	–	–	–	–	68	90
Cc1ccc(-n2ncc3c(SCc4cccnc4)ncnc32)c(C)c1	·	–	–	·	·	60	81	–	·	·	GalR3 conf=98;CNG parental=–
NC(=Nc1ccccc1)NC(=O)c1nc(Cl)c(N)nc1N	–	–	–	–	–	·	·	·	·	·
O=C(CCCN1C(=O)S/C(=C\c2ccccc2)C1=O)NNC(=O)c1ccccc1O	–	–	61	–	–	–	–	–	82	87
CSc1nccc(Nc2ccccc2)c1C#N	–	–	–	–	–	–	·	·	·	·
Cc1cc(N2CCN(c3nc4ccccc4s3)CC2)n2ncnc2n1	–	73	68	–	–	24	94	76	–	71	GalR3 conf=37;CNG parental=–
CC(=O)/C(N=Nc1ccc2c(c1)OCCO2)=C(\C)O	–	–	68	–	–	–	–	–	–	–
COC(=O)c1cc(S(=O)(=O)N2CCC(c3cc(OC)ccc3OC)C2)c[nH]1 (stereo not given)	–	80.6	–	–	–	–	–	–	·	·
Cc1nn(C)cc1C(C)NC(=O)c1cc(COc2cccc3cnccc23)on1 (stereo not given)	–	–	38	–	–	–	–	–	–	–
Cc1cc(C)nc(SCC(=O)Nc2ccc(N3CCOCC3)c(Cl)c2)n1	–	74	42	–	–	–	89	79	18	40
N#CCC[C@H]1CC[C@]2(CCCN(Cc3cccc4ccccc34)C2)O1	·	·	–	·	·	·	·	·	·	·
